ChEMBL document CHEMBL1125042, “Hypolipidemic activity of rifamycin derivatives” (J Med Chem, 1990)
Values after ≈ are worked out from the molar mass of the structure shown.

Tests used:
Rattus norvegicus [1] = assay: Tested for hypolipidemic activity in male rats, cholesterol was determined in serum at 10 mg/kg; format: functional
Summary of the method: (§1)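 Groups of eight male Wistar rats (200–230 g) dosed orally in PEG 400, either daily for 7 days (killed 24 h after the last dose) or for 4 days with a second dose on day 4 (killed 16 h later). Fasted 16 h. Paired sera pooled, lipoproteins separated by ultracentrifugation (1.006 and 1.040 g/cm³), HDL taken as the infranatant. Cholesterol measured enzymatically; % vs vehicle, mean ± SEM of four pools.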

Rattus norvegicus [2] = assay: Tested for hypolipidemic activity in male rats, cholesterol was determined in serum at 20 mg/kg; format: functional; summary of the method: as §1
Rattus norvegicus [3] = assay: Hypolipidemic activity was determined in male rats, and high-density lipoprotein level was determined at 10 mg/kg; format: functional
Summary of the method: (§2)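 Male Wistar rats (200–230 g), eight per group, were dosed orally in PEG 400 at 8 a.m. for 4 days, plus a second dose at 4 p.m. on day 4. Rats were fasted 16 h and killed 16 h after the last dose. Sera from pairs of rats were pooled. LDL (up to 1.040 g/cm³) was separated by ultracentrifugation and the HDL infranatant taken. Cholesterol was measured enzymatically. Results are % versus vehicle control, mean ± SEM of four pools, Student's t test.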

Rattus norvegicus [4] = assay: Hypolipidemic activity was determined in male rats, and high-density lipoprotein level was determined at 20 mg/kg; format: functional; summary of the method: as §2
Rattus norvegicus [5] = assay: Hypolipidemic activity was determined in male rats, and low-density lipoprotein level was determined at 10 mg/kg; format: functional; summary of the method: as §2
Rattus norvegicus [6] = assay: Hypolipidemic activity was determined in male rats, and low-density lipoprotein level was determined at 20 mg/kg; format: functional; summary of the method: as §2
[7] = Inhibitory activity against RNA polymerase was determined; parameters: species or system Escherichia coli
Summary of the method: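 E. coli DNA-dependent RNA polymerase inhibition measured in vitro on ether-extracted, permeabilized E. coli cells.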

Rattus norvegicus [8] = assay: Hypolipidemic activity was determined by measuring the % serum HDL in hypercholesterolemic RICO rat at a dose of 10 mg/kg; format: functional, organism-based; parameters: dose 10 mg/kg
Summary of the method: (§3)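 Genetically hypercholesterolemic RICO rats (Tif:RAI,f,SPF) were dosed orally for 7 days. Sera were collected after a 16 h fast and pooled in pairs. LDL (1.006–1.040 g/cm³) and HDL infranatant were separated by ultracentrifugation. Cholesterol and triglycerides were measured enzymatically. Results are % change versus vehicle control, mean ± SEM of four pools.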

Rattus norvegicus [9] = assay: Hypolipidemic activity was determined by measuring the % serum HDL in hypercholesterolemic RICO rat at a dose of 3 mg/kg; format: functional, organism-based; parameters: dose 3 mg/kg; summary of the method: as §3
Rattus norvegicus [10] = assay: Hypolipidemic activity was determined by measuring the % serum HDL in hypercholesterolemic RICO rat at a dose of 30 mg/kg; format: functional, organism-based; parameters: dose 30 mg/kg; summary of the method: as §3
Rattus norvegicus [11] = assay: Hypolipidemic activity was determined by measuring the % serum HDL in normal rat at a dose of 1 mg/kg; format: functional, organism-based; parameters: dose 1 mg/kg
Summary of the method: (§4)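 Normal male Wistar rats (200–230 g), eight per group, were dosed orally in PEG 400 once daily for 7 days. They were fasted 16 h and killed 24 h after the last dose. Serum from pairs was pooled and LDL/HDL fractions were ultracentrifuged. Cholesterol and triglycerides were measured enzymatically. Results are % versus vehicle control, mean ± SEM of four pools, Student's t test.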

Rattus norvegicus [12] = assay: Hypolipidemic activity was determined by measuring the % serum HDL in normal rat at a dose of 3 mg/kg; format: functional, organism-based; parameters: dose 3 mg/kg; summary of the method: as §4
Rattus norvegicus [13] = assay: Hypolipidemic activity was determined by measuring the % serum HDL in normal rat at a dose of 30 mg/kg; format: functional, organism-based; parameters: dose 30 mg/kg; summary of the method: as §4
Rattus norvegicus [14] = assay: Hypolipidemic activity was determined by measuring the % serum cholesterol in hypercholesterolemic RICO rat at a dose of 10 mg/kg; format: functional, organism-based; parameters: dose 10 mg/kg; summary of the method: as §3
Rattus norvegicus [15] = assay: Hypolipidemic activity was determined by measuring the % serum cholesterol in hypercholesterolemic RICO rat at a dose of 3 mg/kg; format: functional, organism-based; parameters: dose 3 mg/kg; summary of the method: as §3
Rattus norvegicus [16] = assay: Hypolipidemic activity was determined by measuring the % serum cholesterol in hypercholesterolemic RICO rat at a dose of 30 mg/kg; format: functional, organism-based; parameters: dose 30 mg/kg; summary of the method: as §3
Rattus norvegicus [17] = assay: Hypolipidemic activity was determined by measuring the % serum cholesterol in normal rat at a dose of 1 mg/kg; format: functional, organism-based; parameters: dose 1 mg/kg; summary of the method: as §4
Rattus norvegicus [18] = assay: Hypolipidemic activity was determined by measuring the % serum cholesterol in normal rat at a dose of 10 mg/kg; format: functional, organism-based; parameters: dose 10 mg/kg; summary of the method: as §4
Rattus norvegicus [19] = assay: Hypolipidemic activity was determined by measuring the % serum cholesterol in normal rat at a dose of 3 mg/kg; format: functional, organism-based; parameters: dose 3 mg/kg; summary of the method: as §4
Rattus norvegicus [20] = assay: Hypolipidemic activity was determined by measuring the % serum cholesterol in normal rat at a dose of 30 mg/kg; format: functional, organism-based; parameters: dose 30 mg/kg; summary of the method: as §4
Rattus norvegicus [21] = assay: Hypolipidemic activity was determined by measuring the % serum LDL-cholesterol in hypercholesterolemic RICO rat at a dose of 10 mg/kg; format: functional, organism-based; parameters: dose 10 mg/kg; summary of the method: as §3
Rattus norvegicus [22] = assay: Hypolipidemic activity was determined by measuring the % serum LDL-cholesterol in hypercholesterolemic RICO rat at a dose of 3 mg/kg; format: functional, organism-based; parameters: dose 3 mg/kg; summary of the method: as §3
Rattus norvegicus [23] = assay: Hypolipidemic activity was determined by measuring the % serum LDL-cholesterol in hypercholesterolemic RICO rat at a dose of 30 mg/kg; format: functional, organism-based; parameters: dose 30 mg/kg; summary of the method: as §3
Rattus norvegicus [24] = assay: Hypolipidemic activity was determined by measuring the % serum LDL in normal rat at a dose of 1 mg/kg; format: functional, organism-based; parameters: dose 1 mg/kg; summary of the method: as §4
Rattus norvegicus [25] = assay: Hypolipidemic activity was determined by measuring the % serum LDL in normal rat at a dose of 10 mg/kg; format: functional, organism-based; parameters: dose 10 mg/kg; summary of the method: as §4
Rattus norvegicus [26] = assay: Hypolipidemic activity was determined by measuring the % serum LDL in normal rat at a dose of 3 mg/kg; format: functional, organism-based; parameters: dose 3 mg/kg; summary of the method: as §4
Rattus norvegicus [27] = assay: Hypolipidemic activity was determined by measuring the % serum LDL in normal rat at a dose of 30 mg/kg; format: functional, organism-based; parameters: dose 30 mg/kg; summary of the method: as §4
Rattus norvegicus [28] = assay: Hypolipidemic activity was determined by measuring the % serum triglycerides in normal rat at a dose of 3 mg/kg; format: functional, organism-based; parameters: dose 3 mg/kg; summary of the method: as §4
Rattus norvegicus [29] = assay: Hypolipidemic activity was determined by measuring the % serum triglycerides in normal rat at a dose of 30 mg/kg; format: functional, organism-based; parameters: dose 30 mg/kg; summary of the method: as §4
Rattus norvegicus [30] = assay: Hypolipidemic activity was determined by measuring the % serum triglycerides in hypercholesterolemic RICO rat at a dose of 10 mg/kg; format: functional, organism-based; parameters: dose 10 mg/kg; summary of the method: as §3
Rattus norvegicus [31] = assay: Hypolipidemic activity was determined by measuring the % serum triglycerides in hypercholesterolemic RICO rat at a dose of 3 mg/kg; format: functional, organism-based; parameters: dose 3 mg/kg; summary of the method: as §3
Rattus norvegicus [32] = assay: Hypolipidemic activity was determined by measuring the % serum triglycerides in hypercholesterolemic RICO rat at a dose of 30 mg/kg; format: functional, organism-based; parameters: dose 30 mg/kg; summary of the method: as §3
Rattus norvegicus [33] = assay: Hypolipidemic activity was determined by measuring the % serum triglycerides in normal rat at a dose of 1 mg/kg; format: functional, organism-based; parameters: dose 1 mg/kg; summary of the method: as §4
Rattus norvegicus [34] = assay: Hypolipidemic activity was determined by measuring the % serum triglycerides in normal rat at a dose of 10 mg/kg; format: functional, organism-based; parameters: dose 10 mg/kg; summary of the method: as §4
Staphylococcus aureus = assay: Antibacterial activity against Staphylococcus aureus 10B; format: functional
Summary of the method: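 Agar dilution on DST agar with 2-fold drug dilutions. Inoculum of 10⁴ viable S. aureus 10B was taken from liquid-nitrogen stock, thawed 30 min and not subcultured. It was applied by multipoint replicator and incubated overnight at 37 °C. MIC is the lowest concentration inhibiting growth relative to control cultures.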

Rattus norvegicus [35] = assay: Hypolipidemic activity was determined by measuring the % serum HDL in normal rat at a dose of 10 mg/kg; format: functional, organism-based; parameters: dose 10 mg/kg; summary of the method: as §4

In the case of COC1/C=C/OC2(C)Oc3c(C)c(O)c4c(O)c(c(N5CCN(Cc6c(C)cc(C)cc6C)CC5)c(O)c4c3C2=O)NC(=O)/C(C)=C\C=C\C(C)C(O)C(C)C(O)C(C)C(OC(C)=O)C1C (stereo unspecified), the Activity (Rattus norvegicus [1]) is reported as -35%, the Activity (Rattus norvegicus [2]) is reported as -63% and the Activity (Rattus norvegicus [3]) is reported as -38%. The Activity (Rattus norvegicus [4]) was -58%, the Activity (Rattus norvegicus [5]) was -43% and the Activity (Rattus norvegicus [6]) was -79%. It also gave an IC50 [7] of 0.3 µg/mL (≈ 0.328 µM), a Serum HDL-cholesterol (Rattus norvegicus [8]) of -30% and a Serum HDL-cholesterol (Rattus norvegicus [9]) of -7%. It also gave a Serum HDL-cholesterol (Rattus norvegicus [10]) of -72%, a Serum HDL-cholesterol (Rattus norvegicus [11]) of -8% and a Serum HDL-cholesterol (Rattus norvegicus [12]) of -14%. For the same compound, the Serum HDL-cholesterol (Rattus norvegicus [13]) was -69%, the Serum cholesterol (Rattus norvegicus [14]) was -30% and the Serum cholesterol (Rattus norvegicus [15]) was -8%. The Serum cholesterol (Rattus norvegicus [16]) was -65%, the Serum cholesterol (Rattus norvegicus [17]) was 0% and the Serum cholesterol (Rattus norvegicus [18]) was -42%. For the same compound, the Serum cholesterol (Rattus norvegicus [19]) was -11%, the Serum cholesterol (Rattus norvegicus [20]) was -72% and the Serum LDL-cholesterol (Rattus norvegicus [21]) was -42%. For the same compound, the Serum LDL-cholesterol (Rattus norvegicus [22]) was -29%, the Serum LDL-cholesterol (Rattus norvegicus [23]) was -68% and the Serum LDL-cholesterol (Rattus norvegicus [24]) was -11%. The Serum LDL-cholesterol (Rattus norvegicus [25]) was -53%, the Serum LDL-cholesterol (Rattus norvegicus [26]) was -28% and the Serum LDL-cholesterol (Rattus norvegicus [27]) was -64%. For the same compound, the Serum triglyceride (Rattus norvegicus [28]) was -3%, the Serum triglyceride (Rattus norvegicus [29]) was -50% and the Serum triglyceride (Rattus norvegicus [30]) was -17%. For the same compound, the Serum triglyceride (Rattus norvegicus [31]) was 8%, the Serum triglyceride (Rattus norvegicus [32]) was -55% and the Serum triglyceride (Rattus norvegicus [33]) was 11%. The Serum triglyceride (Rattus norvegicus [34]) was -18%, the MIC (Staphylococcus aureus) was 0.01 µg/mL (≈ 0.0109 µM) and the Serum HDL-cholesterol (Rattus norvegicus [35]) was -46%.
